Assays:
[1] = target: 5-hydroxytryptamine receptor 2B (Homo sapiens, UniProt P41595); experiment: Displacement of [3H]LSD from 5-HT2B after 1.5 hrs by liquid scintillation counting
D(2) dopamine receptor [2] = target: T1, D(2) dopamine receptor (Homo sapiens, UniProt P14416); experiment: Displacement of [3H]N-methylspiperone from D2 after 1.5 hrs by liquid scintillation counting
[3] = Displacement of [3H]MK801 from PCP binding site of NMDA receptor at 10 uM after 1.5 hrs by liquid scintillation counting
[4] = target: Sigma non-opioid intracellular receptor 1 (Rattus norvegicus, UniProt Q9R0C9); experiment: Displacement of [3H](+)-pentazocine from sigma 1 receptor in rat brain homogenate after 2.5 hrs by liquid scintillation counting; format: tissue-based
Sigma non-opioid intracellular receptor 1, sequence (Q9R0C9 whole entry): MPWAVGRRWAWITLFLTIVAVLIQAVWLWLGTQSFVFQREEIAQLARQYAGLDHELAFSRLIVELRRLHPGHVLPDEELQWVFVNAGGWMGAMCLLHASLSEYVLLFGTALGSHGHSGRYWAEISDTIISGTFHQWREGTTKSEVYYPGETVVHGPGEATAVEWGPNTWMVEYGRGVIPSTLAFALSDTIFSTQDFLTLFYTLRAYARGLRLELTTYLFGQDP
In short: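 σ1 affinity by competition with [³H](+)-pentazocine in rat brain homogenate, following a modification of the Kovacs and Larson protocol. Ki determinations were run by the NIMH Psychoactive Drug Screening Program. Values are mean ± SEM from triplicate assays.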

[5] = Displacement of [3H]DTG from sigma 2 receptor in rat PC12 cells after 2 hrs by liquid scintillation counting; format: cell-based; conditions: pc-12
In short: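 σ2 affinity by competition with [³H]DTG in a PC12 cell preparation, following a modified Kovacs and Larson protocol. Ki determinations were run by the NIMH PDSP. Values are mean ± SEM of triplicate assays.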

PC-12 = experiment: Selectivity ratio of Ki for sigma 2 receptor in rat PC12 cells to Ki for sigma 1 receptor in rat brain homogenates; format: cell-based
In short: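 Competition binding, done by the NIMH Psychoactive Drug Screening Program. σ1 Ki came from displacement of [³H](+)-pentazocine in rat brain homogenate, and σ2 Ki from displacement of [³H]DTG in a PC12 cell preparation. Ki values were mean with SEM from triplicate assays. The ratio is σ2 Ki divided by σ1 Ki.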

D(2) dopamine receptor [6] = target: T1, D(2) dopamine receptor; experiment: Displacement of [3H]N-methylspiperone from D2 at 10 uM after 1.5 hrs by liquid scintillation counting

5-hydroxytryptamine receptor 2B, sequence (P41595 whole entry): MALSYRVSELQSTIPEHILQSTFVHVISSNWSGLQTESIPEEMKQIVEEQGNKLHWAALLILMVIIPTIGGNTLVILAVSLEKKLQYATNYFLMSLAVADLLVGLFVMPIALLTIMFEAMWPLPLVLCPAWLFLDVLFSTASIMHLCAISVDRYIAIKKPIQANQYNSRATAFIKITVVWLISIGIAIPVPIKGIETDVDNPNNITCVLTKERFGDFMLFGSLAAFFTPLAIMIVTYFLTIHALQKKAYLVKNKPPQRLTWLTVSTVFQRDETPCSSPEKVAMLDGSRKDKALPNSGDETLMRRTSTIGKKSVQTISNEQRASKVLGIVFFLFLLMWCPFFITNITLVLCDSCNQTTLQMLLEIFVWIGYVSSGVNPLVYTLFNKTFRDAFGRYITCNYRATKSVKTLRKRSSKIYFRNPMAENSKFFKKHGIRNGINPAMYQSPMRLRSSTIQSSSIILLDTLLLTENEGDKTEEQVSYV
T1 sequence (P14416 whole entry): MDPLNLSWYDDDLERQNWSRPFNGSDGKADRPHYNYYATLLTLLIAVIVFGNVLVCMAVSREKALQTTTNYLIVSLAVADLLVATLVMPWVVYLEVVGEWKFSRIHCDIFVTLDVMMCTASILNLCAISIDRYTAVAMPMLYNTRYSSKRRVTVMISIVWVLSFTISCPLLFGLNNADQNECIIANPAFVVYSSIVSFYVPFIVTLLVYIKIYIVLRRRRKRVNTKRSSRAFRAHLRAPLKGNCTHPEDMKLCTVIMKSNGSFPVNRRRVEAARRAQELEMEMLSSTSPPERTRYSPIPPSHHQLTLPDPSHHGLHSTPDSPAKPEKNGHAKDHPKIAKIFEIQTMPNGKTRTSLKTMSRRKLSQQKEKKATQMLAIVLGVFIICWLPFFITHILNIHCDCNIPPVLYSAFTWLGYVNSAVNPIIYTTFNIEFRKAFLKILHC

Row | Ki [1] [nM] | Ki (D(2) dopamine receptor [2]) [nM] | inhibition [3] [%] | Ki [4] [nM] | inhibition (D(2) dopamine receptor [6]) [%] | SMILES | Ki [5] [nM] | Ratio Ki (PC-12)
1 | 628 | 5870 | < 50 | 8.3 | – | COc1ccccc1CCCN1CCN(Cc2cc3ccccc3o2)CC1 | 53 | 6
2 | 275 | 89 | < 50 | 4.2 | – | c1ccc(CCCCN2CCN(Cc3cc4ccccc4o3)CC2)cc1 | 18 | 4
3 | 155 | > 10000 | < 50 | 3.1 | < 50 | COc1ccc(CCCN2CCN(Cc3cc4ccccc4o3)CC2)cc1 | 138 | 45
4 | 352 | 5790 | < 50 | 13 | – | COc1ccc(CCCCN2CCN(Cc3cc4ccccc4o3)CC2)cc1 | 87 | 7
5 | 463 | – | < 50 | 9.4 | < 50 | COc1ccc(CCN2CCN(Cc3cc4ccccc4o3)CC2)cc1 | 101 | 11
6 | 343 | 484 | < 50 | 7.6 | – | COc1cccc(CCCCN2CCN(Cc3cc4ccccc4o3)CC2)c1 | 211 | 28
7 | 332 | 432 | < 50 | 16 | – | COc1ccccc1CCCCN1CCN(Cc2cc3ccccc3o2)CC1 | 130 | 8
8 | 243 | 556 | < 50 | 5.7 | – | COc1cccc(CCCN2CCN(Cc3cc4ccccc4o3)CC2)c1 | 40 | 7
9 | 290 | – | < 50 | 13 | < 50 | COc1cccc(CCN2CCN(Cc3cc4ccccc4o3)CC2)c1 | 14 | 1

Row | SMILES | Ki [1] [nM] | Ki (D(2) dopamine receptor [2]) [nM] | inhibition [3] [%] | Ki [4] [nM] | inhibition (D(2) dopamine receptor [6]) [%] | Ki [5] [nM] | Ratio Ki (PC-12)
10 | COc1ccccc1CCN1CCN(Cc2cc3ccccc3o2)CC1 | 120 | 1650 | < 50 | 17 | – | 81 | 5
11 | c1ccc(CCN2CCN(Cc3cc4ccccc4o3)CC2)cc1 | 310 | – | < 50 | 7.3 | < 50 | 131 | 18
12 | c1ccc(CCCN2CCN(Cc3cc4ccccc4o3)CC2)cc1 | 147 | 1020 | < 50 | 5.7 | – | 18 | 3

From ChEMBL document CHEMBL1833923, “Effects of linker elongation in a series of N-(2-benzofuranylmethyl)-N'-(methoxyphenylalkyl)piperazine σ₁ receptor ligands” (Bioorg Med Chem Lett, 2011)
